Activity calls are given as the source filed them. The rule behind the calls is not given here.
Experiments:
MIA PaCa-2 [1] = assay: Cytostatic activity against human MIAPaCa2 cells after 72 hrs by MTS assay; assay type: functional, cell-based; conditions: MIA PaCa-2, 72 h
Method in brief: (§1)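 Pancreatic carcinoma cell proliferation assay. IC50 is the concentration that inhibits tumor cell proliferation by 50%. Values are means of at least two independent experiments.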

CCRF-CEM = assay: Cytostatic activity against human CEM cells after 72 hrs by coulter counter analysis; assay type: functional, cell-based
Method in brief: (§2)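 Tumor cell proliferation assay with murine leukemia and human T-lymphoblast cells. IC50 is the concentration that inhibits proliferation by 50%. Values are means of at least two independent experiments.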

L1210 = assay: Cytostatic activity against mouse L1210 cells after 48 hrs by coulter counter analysis; assay type: functional, cell-based; conditions: L1210, 48 h; method in brief: as §2
BXPC-3 [2] = assay: Cytostatic activity against human BxPC3 cells after 72 hrs by MTS assay; assay type: functional, cell-based; conditions: BXPC-3, 72 h; method in brief: as §1
MIA PaCa-2 [3] = assay: Ratio of gemcitabine IC50 to compound IC50 for human MIAPaCa2 cells after 72 hrs by MTS assay; assay type: functional
BXPC-3 [4] = assay: Antitumor activity against human BxPC3 cells xenografted in Balb/c nude mouse assessed as tumor growth inhibition at 0.19 mmol/kg, ip administered every week for 3 weeks; assay type: functional, organism-based
Cytidine deaminase = Cytidine deaminase (Homo sapiens, UniProt P32320); assay: Drug degradation assessed as recombinant human cytidine deaminase-mediated dFdU formation at 100 uM measured within 2 mins by UV absorption spectroscopic analysis; assay type: ADME
Method in brief: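 Compound or gemcitabine incubated with cytidine deaminase. UV absorption scanned at 220–350 nm over 30 min. Deamination to dFdU is read as an absorbance shift from 267 to 257 nm.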

[5] = Cytotoxicity against human RT112 cells assessed as cell viability by MTT assay in presence of dCK substrate deoxycytidine; assay type: functional, cell-based; conditions: RT-112
Method in brief: (§3)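 RT112 cancer cells were grown with the test agent, with or without 2′-deoxycytidine as a competing dCK substrate to mimic dCK down-regulation. Viable cells were counted by colorimetric MTT assay, and EC50 was taken as the concentration blocking proliferation by 50%.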

[6] = Cytotoxicity against human PANC1 cells assessed as cell viability by MTT assay in presence of hENT1 inhibitor dipyridamole; assay type: functional, cell-based; conditions: PANC-1
Method in brief: (§4)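 PANC1 pancreatic cancer cells were grown with the test agent, with or without dipyridamole to block hENT1 nucleoside transport. Viable cells were counted by colorimetric MTT assay, and EC50 was taken as the concentration blocking proliferation by 50%.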

MIA PaCa-2 [7] = assay: Antitumor activity against human MIAPaCa2 cells xenografted in Balb/c nude mouse assessed as tumor growth inhibition at 0.076 mmol/kg, ip measured on day 7; assay type: functional, organism-based
[8] = Prodrug activation in human MIAPaCa2 cells assessed as formation of dFdCTP after 24 hrs in presence of dCK inhibitor 2T2D; assay type: cell-based; conditions: mia paca-2, 24 h
Method in brief: (§5)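 Pancreatic cells were exposed to the agent for 24 h, with or without a dCK inhibitor or the hENT1 inhibitor NBTI. Intracellular dFdCTP was measured by UPLC-MS/MS on a C18 column. Elution used a 10 mM ammonium acetate/acetonitrile gradient at 700 μL/min. Detection was by triple-quadrupole heated electrospray, transition m/z 502.0→159.0 at 37 V collision energy.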

[9] = Cytotoxicity against human RT112 cells assessed as cell viability by MTT assay in absence of dCK substrate deoxycytidine; assay type: functional, cell-based; conditions: RT-112; method in brief: as §3
[10] = Prodrug activation in human BxPC3 cells assessed as formation of dFdCTP after 24 hrs in presence of hENT1 inhibitor NBTI; assay type: cell-based; conditions: bxpc-3, 24 h; method in brief: as §5
[11] = Prodrug activation in human MIAPaCa2 cells assessed as formation of dFdCTP after 24 hrs in presence of hENT1 inhibitor NBTI; assay type: cell-based; conditions: mia paca-2, 24 h; method in brief: as §5
[12] = Cytotoxicity against human PANC1 cells assessed as cell viability by MTT assay in absence of hENT1 inhibitor dipyridamole; assay type: functional, cell-based; conditions: PANC-1; method in brief: as §4
Mus musculus = assay: Toxicity in Balb/c nude mouse xenografted with human BxPC3 cells assessed as change in body weight at 0.19 to 0.076 mmol/kg, ip administered 2 times per week for 2 weeks measured every week during compound treatment; assay type: organism-based, BXPC-3; conditions: in vivo, 336 h
MIA PaCa-2 [13] = assay: Antitumor activity against human MIAPaCa2 cells xenografted in Balb/c nude mouse assessed as tumor growth inhibition at 0.19 mmol/kg, ip administered every week for 3 weeks; assay type: functional, organism-based
RT-112 = assay: Ratio of EC50 for human RT112 cells in presence of dCK substrate deoxycytidine to EC50 for human RT112 cells in absence of dCK substrate deoxycytidine; assay type: functional
Method in brief: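 RT112 cells exposed to compound with or without the dCK substrate 2′-deoxycytidine, which competes for dCK activity. Viable cells counted by colorimetric MTT assay. EC50 is the concentration blocking cell proliferation, compared between the two conditions.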

[14] = Prodrug activation in human BxPC3 cells assessed as formation of dFdCTP after 24 hrs in presence of dCK inhibitor 2T2D; assay type: cell-based; conditions: bxpc-3, 24 h; method in brief: as §5

Chain of Cytidine deaminase (P32320 whole entry): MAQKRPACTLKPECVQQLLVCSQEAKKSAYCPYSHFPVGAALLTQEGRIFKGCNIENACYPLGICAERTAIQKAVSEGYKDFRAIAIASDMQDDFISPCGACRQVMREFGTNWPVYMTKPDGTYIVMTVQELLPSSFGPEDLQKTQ

IC50 (MIA PaCa-2 [1]) | IC50 (BXPC-3 [2]) | Structure (SMILES) | IC50 (CCRF-CEM) | IC50 (L1210) | other results
1.41 µM | 0.36 µM | C[C@H](NP(=O)(OC[C@H]1O[C@@H](n2ccc(N)nc2=O)C(F)(F)[C@@H]1O)Oc1ccccc1)C(=O)OCC(C)(C)C (some centres undefined) | 0.44 µM | 0.39 µM | –
0.46 µM | 0.15 µM | C[C@H](NP(=O)(OC[C@H]1O[C@@H](n2ccc(N)nc2=O)C(F)(F)[C@@H]1O)Oc1cccc2ccccc12)C(=O)OC1CCCC1 (some centres undefined) | 0.11 µM | 0.18 µM | Ratio IC50 (MIA PaCa-2 [3]): 2
– | – | CCCCCCOC(=O)[C@H](C)NP(=O)(OC[C@H]1O[C@@H](n2ccc(N)nc2=O)C(F)(F)[C@@H]1O)Oc1cccc2ccccc12 (some centres undefined) | 0.075 µM | 0.022 µM | –
1.04 µM | 0.67 µM | Nc1ccn([C@@H]2O[C@H](CO)[C@@H](O)C2(F)F)c(=O)n1 [GEMCITABINE] | 0.086 µM | – | TGI (BXPC-3 [4]): inactive; Stability (Cytidine deaminase): Unstable; EC50 [5]: 0.105 µM; EC50 [6]: > 2000 µM; TGI (MIA PaCa-2 [7]): Active; Drug metabolism [8]: Not Active; EC50 [9]: 0.0014 µM; Drug metabolism [10]: Not Active; Drug metabolism [11]: Not Active; EC50 [12]: 611 µM; Activity (Mus musculus): Non-toxic; TGI (MIA PaCa-2 [13]): Active; Ratio EC50 (RT-112): 75; Drug metabolism [14]: Not Active
– | – | CCCCCOC(=O)[C@H](C)NP(=O)(OC[C@H]1O[C@@H](n2ccc(N)nc2=O)C(F)(F)[C@@H]1O)Oc1cccc2ccccc12 (some centres undefined) | 0.073 µM | 0.03 µM | –
– | – | CCCCCOC(=O)[C@H](C)NP(=O)(OC[C@H]1O[C@@H](n2ccc(N)nc2=O)C(F)(F)[C@@H]1O)Oc1ccccc1 (some centres undefined) | 0.08 µM | 0.024 µM | –
– | – | C[C@H](NP(=O)(OC[C@H]1O[C@@H](n2ccc(N)nc2=O)C(F)(F)[C@@H]1O)Oc1cccc2ccccc12)C(=O)OC1CCCCC1 (some centres undefined) | 0.14 µM | 0.32 µM | –
